Reference: ChEMBL document CHEMBL4138058, “Design and synthesis of novel selective estrogen receptor degradation inducers based on the diphenylheptane skeleton” (Medchemcomm, 2017)

Assays:
Format in all cases: cell-based
[1] = molecular target: T1, Aryl hydrocarbon receptor (Homo sapiens, UniProt P35869); test: Downregulation of AhR expression in human MCF7 cells at 3 uM after 6 hrs in presence of proteasome inhibitor MG132 by Western blot method relative to lamin B; conditions: mcf7, 6 h
T1 sequence (P35869 whole entry): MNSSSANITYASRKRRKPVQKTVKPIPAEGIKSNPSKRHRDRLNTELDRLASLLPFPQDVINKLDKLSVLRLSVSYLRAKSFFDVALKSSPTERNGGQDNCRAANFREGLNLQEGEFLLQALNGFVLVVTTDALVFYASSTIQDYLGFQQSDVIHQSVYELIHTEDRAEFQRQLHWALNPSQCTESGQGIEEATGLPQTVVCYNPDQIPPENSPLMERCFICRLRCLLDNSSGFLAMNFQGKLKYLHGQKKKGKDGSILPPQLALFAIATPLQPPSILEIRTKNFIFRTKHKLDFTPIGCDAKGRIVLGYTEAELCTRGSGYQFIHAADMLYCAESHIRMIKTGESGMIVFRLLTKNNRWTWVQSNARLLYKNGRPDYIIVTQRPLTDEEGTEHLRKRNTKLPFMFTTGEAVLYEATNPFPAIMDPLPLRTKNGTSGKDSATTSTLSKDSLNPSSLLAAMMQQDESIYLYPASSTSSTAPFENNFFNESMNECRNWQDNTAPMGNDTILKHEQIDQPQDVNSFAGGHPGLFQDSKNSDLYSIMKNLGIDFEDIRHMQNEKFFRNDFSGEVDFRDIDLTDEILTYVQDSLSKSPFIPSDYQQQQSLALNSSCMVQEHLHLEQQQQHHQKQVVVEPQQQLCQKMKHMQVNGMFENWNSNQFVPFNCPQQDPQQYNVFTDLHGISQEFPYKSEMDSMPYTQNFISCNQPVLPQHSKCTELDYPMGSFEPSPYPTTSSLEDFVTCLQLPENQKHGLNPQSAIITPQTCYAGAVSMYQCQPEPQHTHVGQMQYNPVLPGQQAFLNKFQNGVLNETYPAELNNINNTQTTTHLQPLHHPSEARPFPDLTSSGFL
How it was run: (§1)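 MCF-7 cells kept in DMEM with 10% FBS, kanamycin and 10 μg/mL insulin, then exposed to compounds for 6 h. Lysates made in SDS buffer (0.1 M Tris-HCl pH 8.0, 10% glycerol, 1% SDS), boiled, BCA-normalized and run on SDS-PAGE. Blots probed with anti-ERα, AR, AhR or VDR and β-actin or lamin B. Chemiluminescence quantified as target/loading-protein ratio; means ± S.E., n=3.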

[2] = molecular target: T2, Androgen receptor (Homo sapiens) (UniProt P10275); test: Downregulation of androgen receptor expression in human MCF7 cells at 10 uM after 6 hrs in presence of proteasome inhibitor MG132 by Western blot method relative to lamin B; how it was run: as §1
T2 sequence (whole entry): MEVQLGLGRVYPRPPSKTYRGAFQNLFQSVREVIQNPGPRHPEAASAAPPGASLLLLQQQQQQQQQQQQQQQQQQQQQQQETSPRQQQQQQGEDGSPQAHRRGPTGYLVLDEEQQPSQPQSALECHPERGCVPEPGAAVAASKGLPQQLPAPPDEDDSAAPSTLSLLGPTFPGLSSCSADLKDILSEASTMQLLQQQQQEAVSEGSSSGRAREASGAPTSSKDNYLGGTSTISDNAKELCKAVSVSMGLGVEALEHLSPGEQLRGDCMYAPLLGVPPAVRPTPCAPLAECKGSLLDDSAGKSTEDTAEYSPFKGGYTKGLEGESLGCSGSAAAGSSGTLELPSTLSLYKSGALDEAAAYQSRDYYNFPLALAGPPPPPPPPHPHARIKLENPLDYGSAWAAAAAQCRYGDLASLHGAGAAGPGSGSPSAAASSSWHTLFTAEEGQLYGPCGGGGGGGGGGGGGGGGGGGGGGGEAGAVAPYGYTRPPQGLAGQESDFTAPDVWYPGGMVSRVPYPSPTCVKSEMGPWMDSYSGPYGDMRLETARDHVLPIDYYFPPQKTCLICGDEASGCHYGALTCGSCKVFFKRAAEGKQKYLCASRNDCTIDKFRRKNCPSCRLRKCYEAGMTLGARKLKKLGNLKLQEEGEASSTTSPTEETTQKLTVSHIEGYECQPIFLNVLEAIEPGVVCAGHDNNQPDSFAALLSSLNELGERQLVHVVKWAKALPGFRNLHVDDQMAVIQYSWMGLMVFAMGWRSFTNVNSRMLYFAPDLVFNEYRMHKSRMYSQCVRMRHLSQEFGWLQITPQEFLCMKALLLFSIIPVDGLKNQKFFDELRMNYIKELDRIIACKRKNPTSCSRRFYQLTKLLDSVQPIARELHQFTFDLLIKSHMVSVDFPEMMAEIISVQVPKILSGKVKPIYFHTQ

[3] = molecular target: T3, Vitamin D3 receptor (Homo sapiens) (UniProt P11473); test: Downregulation of VDR expression in human MCF7 cells at 3 uM after 6 hrs in presence of proteasome inhibitor MG132 by Western blot method relative to lamin B; how it was run: as §1
T3 sequence (whole entry): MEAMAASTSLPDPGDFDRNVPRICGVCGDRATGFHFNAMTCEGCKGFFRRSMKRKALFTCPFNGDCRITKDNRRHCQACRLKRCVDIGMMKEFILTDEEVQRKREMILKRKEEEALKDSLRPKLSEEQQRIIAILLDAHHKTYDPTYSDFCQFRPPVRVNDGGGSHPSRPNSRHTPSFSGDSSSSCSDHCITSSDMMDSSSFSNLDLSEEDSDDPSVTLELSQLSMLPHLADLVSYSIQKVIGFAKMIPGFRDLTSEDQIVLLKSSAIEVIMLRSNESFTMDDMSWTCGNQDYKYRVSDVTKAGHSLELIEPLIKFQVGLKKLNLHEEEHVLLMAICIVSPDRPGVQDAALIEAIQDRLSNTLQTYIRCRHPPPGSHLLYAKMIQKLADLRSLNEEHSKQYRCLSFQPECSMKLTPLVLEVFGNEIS

CCCCCCCCCCNCCOc1ccc(C(CCC)(CCC)c2ccc(O)c(C)c2)cc1C
Activity [1]: 99%
Activity [2]: 77%
Activity [3]: 83%
